Experimental data taken from ChEMBL document CHEMBL1147759, “Substituted indanylacetic acids as PPAR-alpha-gamma activators” (Bioorg Med Chem Lett, 2006).

What was measured:
[1] = biological target: T1, Peroxisome proliferator-activated receptor gamma (Homo sapiens, UniProt P37231); experiment: Activity against PPAR gamma in human by FRET assay
T1 sequence (P37231 whole entry): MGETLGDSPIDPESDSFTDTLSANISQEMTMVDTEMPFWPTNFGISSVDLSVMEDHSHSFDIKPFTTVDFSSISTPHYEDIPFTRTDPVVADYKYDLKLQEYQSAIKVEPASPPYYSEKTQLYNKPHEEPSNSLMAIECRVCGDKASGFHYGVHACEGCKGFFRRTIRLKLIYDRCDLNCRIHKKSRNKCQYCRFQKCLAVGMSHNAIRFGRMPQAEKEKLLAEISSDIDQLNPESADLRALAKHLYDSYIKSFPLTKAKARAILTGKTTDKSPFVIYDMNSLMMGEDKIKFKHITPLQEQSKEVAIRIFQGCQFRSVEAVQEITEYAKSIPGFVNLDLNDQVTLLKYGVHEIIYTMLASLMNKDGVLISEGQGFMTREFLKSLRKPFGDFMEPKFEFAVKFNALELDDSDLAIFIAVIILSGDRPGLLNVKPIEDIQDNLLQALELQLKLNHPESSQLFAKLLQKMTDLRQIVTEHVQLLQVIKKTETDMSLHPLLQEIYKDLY

[2] = biological target: T2, Peroxisome proliferator-activated receptor alpha (Homo sapiens, UniProt Q07869); experiment: Activity against PPAR alpha in human by FRET assay
T2 sequence (Q07869 whole entry): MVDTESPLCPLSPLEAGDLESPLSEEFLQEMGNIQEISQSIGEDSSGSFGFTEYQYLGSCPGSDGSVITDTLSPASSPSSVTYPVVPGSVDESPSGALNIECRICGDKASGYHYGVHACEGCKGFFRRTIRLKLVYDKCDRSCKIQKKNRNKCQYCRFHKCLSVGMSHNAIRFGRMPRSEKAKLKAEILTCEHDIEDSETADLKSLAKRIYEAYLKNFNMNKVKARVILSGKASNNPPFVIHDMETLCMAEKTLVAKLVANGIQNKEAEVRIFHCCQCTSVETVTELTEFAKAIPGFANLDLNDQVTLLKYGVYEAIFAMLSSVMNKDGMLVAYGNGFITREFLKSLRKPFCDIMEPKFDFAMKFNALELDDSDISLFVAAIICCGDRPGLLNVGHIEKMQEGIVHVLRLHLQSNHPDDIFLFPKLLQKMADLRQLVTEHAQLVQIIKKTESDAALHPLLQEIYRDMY
In short: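 Human PPAR-α ligand-binding domain (GST-tagged), incubated with compound, europium-labelled anti-GST antibody, biotinylated CREB-binding protein co-activator and streptavidin-APC. Time-resolved FRET read with excitation at 340 nm and emission at 615 and 640 nm. EC50 taken as the mean of at least three experiments.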

Compound	EC50 [1] [nM]	EC50 [2] [nM]
CCC(C(=O)O)C1CCc2cc(OCCc3nc(-c4ccc5c(c4)OCO5)oc3C)ccc21 (centres undefined)	14	354
CCC(C(=O)O)C1CCc2cc(OCCc3nc(-c4ccc(OC)c(OC)c4)oc3C)ccc21 (centres undefined)	84	1130
CCC(C(=O)O)C1CCc2cc(OCCc3nc(-c4ccc(C)c(F)c4)oc3C)ccc21 (centres undefined)	43	46
CCC(C(=O)O)C1CCc2cc(OCCc3nc(Cc4ccc(F)cc4)oc3C)ccc21 (centres undefined)	523	204
CCC(C(=O)O)C1CCc2cc(OCCc3nc(-c4ccccc4)oc3C)c(C(C)=O)cc21 (centres undefined)	> 10000	327
CCC(C(=O)O)C1CCc2cc(OCCc3nc(-c4ccc(Cl)cc4Cl)oc3C)ccc21 (centres undefined)	738	5480
CCC(C(=O)O)C1CCc2cc(OCCc3nc(-c4ccc(C)cc4)oc3C)ccc21 (centres undefined)	45	65
CCC(C(=O)O)C1CCc2cc(OCCc3nc(-c4ccccc4F)oc3C)ccc21 (centres undefined)	49	559
CCC(C(=O)O)C1CCc2cc(OCCc3nc(COc4ccccc4)oc3C)ccc21 (centres undefined)	45	61
CCC(C(=O)O)C1CCc2cc(OCCc3nc(-c4ccccc4)oc3C)c(-c3ccc(OC)cc3)cc21 (centres undefined)	124	23
CCC(C(=O)O)C1CCc2cc(OCc3cc(-c4ccccc4)on3)ccc21 (centres undefined)	> 10000	670
CCC(C(=O)O)C1CCc2cc(OCCc3nc(-c4ccccc4)oc3C)c(Br)cc21 (centres undefined)	> 10000	181
CCC(C(=O)O)C1CCc2cc(OCCc3nc(-c4cccc(C(F)(F)F)c4)oc3C)ccc21 (centres undefined)	21	171
CCC(C(=O)O)C1CCc2cc(OCCc3nc(-c4ccc(C(C)(C)C)cc4)oc3C)ccc21 (centres undefined)	19	240
CCC(C(=O)O)C1CCc2cc(OCCc3nc(-c4ccc(F)c(C)c4)oc3C)ccc21 (centres undefined)	77	75
CC[C@@H](C(=O)O)[C@H]1CCc2cc(OCCc3nc(-c4ccc(C)cc4)oc3C)ccc21	> 10000	> 10000

Compound	EC50 [1] [nM]	EC50 [2] [nM]
CCc1ccc(-c2nc(CCOc3ccc4c(c3)CCC4C(CC)C(=O)O)c(C)o2)cc1 (centres undefined)	40	109
CCC(C(=O)O)C1CCc2cc(OCCc3nc(-c4cccc(OC)c4)oc3C)ccc21 (centres undefined)	1	254
CCC(C(=O)O)C1CCc2cc(OCc3nc(-c4ccccc4)oc3C)ccc21 (centres undefined)	632	1220
CCC(C(=O)O)C1CCc2cc(OCCCc3nc(-c4ccccc4)oc3C(F)(F)F)ccc21 (centres undefined)	> 10000	232
CCC(C(=O)O)C1CCc2cc(OCCc3nc(-c4ccco4)oc3C)ccc21 (centres undefined)	396	745
CCC(C(=O)O)C1CCc2cc(OCCc3nc(-c4cccc(C)c4)oc3C)ccc21 (centres undefined)	34	271
CCC(C(=O)O)C1CCc2cc(OCCc3nc(C4CCCCC4)oc3C)ccc21 (centres undefined)	136	111
CCC(C(=O)O)C1CCc2cc(OCCc3nc(-c4ccccc4)oc3C)c(-c3ccc(Cl)cc3)cc21 (centres undefined)	168	45
CCC(C(=O)O)C1CCc2cc(OCCc3nc(C4CCCC4)oc3C)ccc21 (centres undefined)	212	202
CCC(C(=O)O)C1CCc2cc(OCCc3nc(-c4ccc(OC)cc4)oc3C)ccc21 (centres undefined)	42	199
CCC(C(=O)O)C1CCc2cc(OCCc3nc(-c4ccc5c(c4)OCC5)oc3C)ccc21 (centres undefined)	6	65
CC[C@H](C(=O)O)[C@@H]1CCc2cc(OCCc3nc(-c4ccccc4)oc3C)ccc21	6	62
CCC(C(=O)O)C1CCc2cc(OCCc3nc(-c4cc(C)on4)oc3C)ccc21 (centres undefined)	762	827
CC[C@@H](C(=O)O)[C@@H]1CCc2cc(OCCc3nc(-c4ccc(C)cc4)oc3C)ccc21	> 10000	1520
CCC(C(=O)O)C1CCc2cc(OCCc3nc(-c4ccccc4)oc3-c3ccccc3)ccc21 (centres undefined)	617	> 10000
CCC(C(=O)O)C1CCc2cc(OCCc3coc(-c4ccccc4)n3)ccc21 (centres undefined)	306	383
